Laboratory results from ChEMBL document CHEMBL1146776, “Identification and optimization of novel partial agonists of neuromedin B receptor using parallel synthesis” (Bioorg Med Chem Lett, 2004).

What was measured:
Neuromedin-B receptor [1] = biological target: T1, Neuromedin-B receptor (Homo sapiens, UniProt P28336); assay: Affinity of [125I][D-Tyr0]-NMB to human Neuromedin B receptor expressed in HEK293 cells; assay type: cell-based
Outline: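 Whole-cell competition binding on HEK293 cells stably transfected with hNMBR, 1 · 10⁶ cells per well in DMEM. Incubation 1 h at room temperature with 150 pM ¹²⁵I-[D-Tyr0]NMB (2200 Ci/mmol). Bound and free ligand separated by filtration; bound counts read by scintillation counting.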

Neuromedin-B receptor [2] = biological target: T1, Neuromedin-B receptor; assay: Agonistic activity was determined against human Neuromedin B receptor transfected in HEK293 cells as accumulation levels of inositol phosphate; assay type: functional, cell-based
Outline: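 hNMBR-transfected HEK293 cells (2.5 · 10⁴) labelled overnight at 37 °C in high-glucose DMEM with 25 mM Hepes, 10% dialyzed FBS and myo-[³H]inositol. Compounds added in inositol-free DMEM with 0.3% BSA and 10 mM LiCl, 60 min, 37 °C. Lysis in 20 mM formic acid, 2 h, 4 °C. Inositol phosphates captured on SPA beads and counted next day.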

HeLa = assay: Cytotoxicity towards HeLa cells was determined; assay type: functional, cell-based; conditions: Homo sapiens

T1 sequence (P28336 whole entry): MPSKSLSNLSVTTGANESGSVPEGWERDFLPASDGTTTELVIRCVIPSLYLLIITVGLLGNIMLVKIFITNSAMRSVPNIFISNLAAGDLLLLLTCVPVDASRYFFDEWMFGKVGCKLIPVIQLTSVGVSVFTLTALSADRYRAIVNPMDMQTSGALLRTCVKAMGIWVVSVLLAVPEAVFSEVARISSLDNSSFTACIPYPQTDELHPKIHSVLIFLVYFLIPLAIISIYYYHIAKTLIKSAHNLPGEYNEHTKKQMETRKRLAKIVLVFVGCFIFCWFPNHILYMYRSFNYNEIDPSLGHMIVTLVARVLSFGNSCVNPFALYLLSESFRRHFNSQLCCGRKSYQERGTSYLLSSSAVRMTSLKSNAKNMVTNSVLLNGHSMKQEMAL

Structure (SMILES)	IC50 (Neuromedin-B receptor [1]) [µM]	EC50 (Neuromedin-B receptor [2]) [µM]	IC50 (HeLa) [µM]
Cc1cccc2[nH]c3c(c12)CC(NC(=O)Nc1c(C(C)C)cccc1C(C)C)(C(=O)NCC1(c2ccccn2)CCCCC1)CC3 (stereo not given)	0.66		
CCNC(=O)NC1(C(=O)NCC2(c3ccccn3)CCCCC2)CCc2[nH]c3ccccc3c2C1 (stereo not given)	> 10		
CC(C)c1cccc(C(C)C)c1NC(=O)NC1(C(=O)NCC2(c3ccccn3)CCCCC2)CCc2[nH]c3cc(Br)ccc3c2C1 (stereo not given)	2.14		
CC(C)c1cccc(C(C)C)c1NC(=O)NC1(C(=O)NCC2(c3ccc(Cl)cc3)CC2)CCc2[nH]c3ccccc3c2C1 (stereo not given)	> 10		
CC(C)c1cccc(C(C)C)c1NC(=O)NC1(C(=O)NCC2(c3ccccn3)CCCCC2)CCc2[nH]c3cccc(C(F)(F)F)c3c2C1 (stereo not given)	3.66		
Cc1cc([N+](=O)[O-])ccc1NC(=O)NC1(C(=O)NCC2(c3ccccn3)CCCCC2)CCc2[nH]c3ccccc3c2C1 (stereo not given)	0.62		
O=C(Nc1ccc([N+](=O)[O-])cc1)NC1(C(=O)NCC2(c3ccccn3)CCCCC2)CCc2[nH]c3ccccc3c2C1 (stereo not given)	0.8		
CC(C)(CNC(=O)C1(NC(=O)Nc2ccc([N+](=O)[O-])cc2)CCc2[nH]c3ccccc3c2C1)c1ccccn1 (stereo not given)	10		
CC(C)c1cccc(C(C)C)c1NC(=O)NC1(C(=O)NCC2(c3ccccn3)CCCCC2)CCc2[nH]c3cccc([N+](=O)[O-])c3c2C1 (stereo not given)	> 10		
O=C(Nc1ccc(C(F)(F)F)cc1)NC1(C(=O)NCC2(c3ccccn3)CCCCC2)CCc2[nH]c3ccccc3c2C1 (stereo not given)	1.11		
CCOC(=O)c1cc(NC(=O)NC2(C(=O)NCC3(c4ccccn4)CCCCC3)CCc3[nH]c4ccccc4c3C2)cc(C(=O)OCC)c1 (stereo not given)	1.85		
O=C(NC1CCCCC1)NC1(C(=O)NCC2(c3ccccn3)CCCCC2)CCc2[nH]c3ccccc3c2C1 (stereo not given)	3.92		
O=C(Nc1ccc([N+](=O)[O-])cc1)NC1(C(=O)NCC2(c3ccccn3)CCS(=O)(=O)CC2)CCc2[nH]c3ccccc3c2C1 (stereo not given)	> 10		
CC(=O)c1cccc(NC(=O)NC2(C(=O)NCC3(c4ccccn4)CCCCC3)CCc3[nH]c4ccccc4c3C2)c1 (stereo not given)	2.27		
COc1ccccc1NC(=O)NC1(C(=O)NCC2(c3ccccn3)CCCCC2)CCc2[nH]c3ccccc3c2C1 (stereo not given)	8.72		
O=C(Nc1ccc(OC(F)(F)F)cc1)NC1(C(=O)NCC2(c3ccccn3)CCCCC2)CCc2[nH]c3ccccc3c2C1 (stereo not given)	3.04		

Structure (SMILES)	IC50 (Neuromedin-B receptor [1]) [µM]	EC50 (Neuromedin-B receptor [2]) [µM]	IC50 (HeLa) [µM]
CC(C)c1cccc(C(C)C)c1NC(=O)NC1(C(=O)NCC2(c3ccccn3)CCCCC2)CCc2[nH]c3ccccc3c2C1 (stereo not given)	0.32	0.603	
Cc1cccc(C)c1NC(=O)NC1(C(=O)NCC2(c3ccccn3)CCCCC2)CCc2[nH]c3ccccc3c2C1 (stereo not given)	5.49		
CC(C)c1cccc(C(C)C)c1NC(=O)NC1(C(=O)NCC2(c3ccccn3)CCCCC2)CCc2[nH]c3cccc(C(=O)O)c3c2C1 (stereo not given)	> 10		
NC(=O)NC1(C(=O)NCC2(c3ccccn3)CCCCC2)CCc2[nH]c3ccccc3c2C1 (stereo not given)	> 10		
CC(C)c1cccc(C(C)C)c1NC(=O)NC1(C(=O)NCC2(c3ccccn3)CCCCC2)CCc2[nH]c3cccc(OC(F)(F)F)c3c2C1 (stereo not given)	1.89		
CC(C)c1cccc(C(C)C)c1NC(=O)NC1(C(=O)NCC2(c3ccccn3)CC2)CCc2[nH]c3ccccc3c2C1 (stereo not given)	3.35		
O=C(Nc1ccc([N+](=O)[O-])cc1)NC1(C(=O)NCCc2ccccn2)CCc2[nH]c3ccccc3c2C1 (stereo not given)	> 10		
CC(C)c1cccc(C(C)C)c1NC(=O)NC1(C(=O)NCC2(c3ccccn3)CCCCC2)CCc2[nH]c3cc(F)ccc3c2C1F (stereo not given)	1.01		
CC(C)c1cccc(C(C)C)c1NC(=O)NC1(C(=O)NCC(C)(C)c2ccccn2)CCc2[nH]c3ccccc3c2C1 (stereo not given)	4.15		
CC(C)c1cccc(C(C)C)c1NC(=O)N[C@@](C)(Cc1c[nH]c2ccccc12)C(=O)NCC1(c2ccccn2)CCCCC1	0.35		
COc1cccc2[nH]c3c(c12)CC(NC(=O)Nc1c(C(C)C)cccc1C(C)C)(C(=O)NCC1(c2ccccn2)CCCCC1)CC3 (single isomer, unassigned; (+))	0.029	0.0177	> 50
COc1cccc2[nH]c3c(c12)CC(NC(=O)Nc1c(C(C)C)cccc1C(C)C)(C(=O)NCC1(c2ccccn2)CCCCC1)CC3 (single isomer, unassigned; (-))		1.97	
COc1cccc2[nH]c3c(c12)CC(NC(=O)Nc1c(C(C)C)cccc1C(C)C)(C(=O)NCC1(c2ccccn2)CCCCC1)CC3 (stereo in doubt; 20)	0.25	0.132	
Cc1ccc2[nH]c3c(c2c1)C(C)C(NC(=O)Nc1c(C(C)C)cccc1C(C)C)(C(=O)NCC1(c2ccccn2)CCCCC1)CC3 (stereo in doubt; 22)	0.7		
Cc1ccc2[nH]c3c(c2c1)C(C)C(NC(=O)Nc1c(C(C)C)cccc1C(C)C)(C(=O)NCC1(c2ccccn2)CCCCC1)CC3 (stereo in doubt; 23)	0.79		
